Assay outcomes (PubChem)
RORa activator – activators of orphan receptor RORA, primary screen, cell-based, luminescence; CHO-K1 Gal4-RORA LBD luciferase reporter; percent increase over mock-subtracted basal signal; activation, % at 10 µM; 65,000 compounds, 1.5% hits; AID 560, 2006;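 active = activation above the mean of all tested compounds plus 3 SD, cut at about 49% in these data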;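 also: 0% = DMSO-treated RORA cells and 100% = added signal equal to DMSO minus mock-transfected cells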
M1 antagonist – antagonists of rat M1 muscarinic receptor. B-score at 10 µM. 64,000 compounds, 3.4% hits. AID 628, 2007. CHO-M1 cells, Fluo-4 calcium, ACh EC80 antagonist mode; stronger effect = lower value;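 active = calcium fluorescence response, raw or row-and-column corrected B-score, differing from the plate sample mean either way at a set confidence level, mostly lower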
S1P3 agonist – human S1P3 receptor agonists, primary screen, cell-based, primary and confirmation, NFAT-BLA reporter. Sphingosine 1-phosphate receptor 3 (Homo sapiens), Q99500. S1P3 NFAT-BLA reporter cells, agonism, FRET ratio; relative to 1 µM S1P, basal subtracted. activation, % at 4.5 µM. 60,000 compounds, 0.1% hits;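 active = activation above the screen-wide mean plus 3 SD, cut at about 4.5% in these data, passing the limit was not always enough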
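material = human S1P3 NFAT-BLA reporter CHO cells | schedule = 4 h compound at 37 °C, 2 h substrate at RT | measured by = fluorescent BLA substrate, ex 405 nm, em 460/535 nm ratio | controls = 1 µM S1P reference | replication = primary once, confirmation triplicate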
SF1 activator – activators of human SF-1, primary screen, cell-based, CHO-K1, Gal4-SF-1 LBD, luciferase luminescence. activation, % at 10 µM. AID 522, 2006. 65,000 compounds, 1.9% hits. CHO-K1 Gal4-SF-1 LBD luciferase reporter; % increase over DMSO SF-1-specific signal;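 active = activation above the mean activation of all tested compounds plus 3 SD, cut at about 50% in these data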
Target sequence (Q13285 whole entry, looked up, the tested form may be a part): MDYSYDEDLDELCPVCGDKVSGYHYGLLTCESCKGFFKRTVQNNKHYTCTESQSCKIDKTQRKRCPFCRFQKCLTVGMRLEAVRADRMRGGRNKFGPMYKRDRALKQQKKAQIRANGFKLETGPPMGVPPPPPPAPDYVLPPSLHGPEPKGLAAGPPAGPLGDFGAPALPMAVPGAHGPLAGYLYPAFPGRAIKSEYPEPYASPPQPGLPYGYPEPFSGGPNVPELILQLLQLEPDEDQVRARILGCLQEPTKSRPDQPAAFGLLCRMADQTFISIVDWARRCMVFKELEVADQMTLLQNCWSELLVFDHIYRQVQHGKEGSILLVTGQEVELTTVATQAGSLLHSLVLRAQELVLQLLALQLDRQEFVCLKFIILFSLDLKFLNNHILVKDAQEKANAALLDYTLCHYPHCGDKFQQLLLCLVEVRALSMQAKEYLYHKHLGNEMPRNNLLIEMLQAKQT
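Compound – one dose, 10 µM compound, 1% DMSO · Test system – transient Gal4-SF-1 LBD reporter, CHO-K1 · Input – 4,000 cells in each well · Read-out basis – percent activation relative to DMSO median and mock-transfected background · Replicates – single measurement per compound · Technique – steady-glow luciferase luminescence, read after 15 min reagent incubation · Timing – 20 h compound treatment, 37 °C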
M1 ag – M1 muscarinic receptor agonists, primary screen, CHO-M1 cells, Fluo-4 calcium, agonist mode; Muscarinic acetylcholine receptor M1; Fluo-4 calcium fluorescence; stronger effect = higher value; 64,000 compounds, 3% hits; B-score at 10 µM; AID 626, 2007;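 active = fluorescence rise, raw or as B-score row- and column-corrected plate score, outside the 99.7% band of its plate's samples, either direction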
S1P1 ag pot – S1P1 agonists and agonism potentiators, primary screen, cell-based, primary and confirmation screens, CRE-bla reporter. Sphingosine 1-phosphate receptor 1 (Homo sapiens), P21453. S1P1 CRE-bla cells, forskolin, beta-lactamase FRET, potentiator mode; S1P1 agonist co-added at EC20, 2 nM; 100% = saturating reference agonist, 0% = basal. activation, % at 9.5 µM. 56,000 compounds, 0.57% hits. AID 449, 2006;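 active = activation above a cutoff set at the mean activation of all tested compounds plus 3 SD, cut at about 54% in these data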;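 also: forskolin at 4 µM as EC80 and the EC20 agonist is SEW2871; 100% = SEW2871 at its EC100 plus forskolin at EC80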
The depositor's hits bear a star; . = no result given. Sampled rows, rich in hits. Any-hit rate of the full collection: about 8.8%.

SMILES	RORa activator	M1 antagonist	S1P3 agonist	SF1 activator	M1 ag	S1P1 ag pot
COc1ccc(-c2nc(C#N)c(NCCc3ccccc3)o2)cc1OC	70*	0.15	-1	78*	0.92	-15
CCCc1cc(C(=O)NCc2ccc(OC)cc2)no1	49*	-0.047	0	29	-0.015	-9
C=CCN1C(c2ccccc2)=CS/C1=C(\C#N)c1nnc2n1CCCCC2	2	0.13	1	10	0.26	-4
Cc1ccc(C(=O)CSc2nnc(-c3ccco3)n2CC2CCCO2)cc1 (stereo not given)	8	1.9*	1	-1	0.071	-7
CCOc1ccc(-c2nc(-c3ccccc3C)no2)cc1	16	0.86	-1	6	-0.031	110*
COCCNc1ncnc2c1cnn2-c1ccc(Cl)cc1	54*	-1.1	-2	68*	0.89	-44
CC(C)(C)n1ncc2c(=O)n(CC(=O)NC3CCCCC3)cnc21	24	-0.34	0	68*	1	-7
NC(=O)c1ccc(OCC(F)(F)C(F)(F)C(F)(F)C(F)(F)C(F)(F)C(F)F)cc1	1	0.083	-1	-6	-0.28	63*
O=C(Nc1nc2n(n1)C(c1ccc(Cl)cc1)CC(c1ccc(Cl)cc1)N2)c1ccco1 (stereo not given)	19	0.15	0	5	-0.32	-7
O=C(Nc1ccc2sccc2c1)c1ccc(Cl)s1	34	-0.15	0	60*	-0.58	17
CCSc1nnc(Cc2cc(=O)[nH]c(=O)[nH]2)n1-c1cc(C)ccc1C	-13	0.63	-1	-2	0.42	-35
O=C(Nc1ccc(-c2nc3ccccc3[nH]2)cc1)c1ccco1	34	-1.4	-1	78*	1.6	-3
CC(C)c1nnc(NC(=O)CCC(=O)NCc2ccc3c(c2)OCO3)s1	10	0.042	0	4	-0.69	-21
CC(=O)c1c(C)[nH]c(C(=O)CSc2nnc(CN3CCCCCC3=O)n2-c2ccccn2)c1C	-2	-0.017	-1	10	0.12	-10
COc1ccc2nc(N3CCCC(C(=O)NCCCN4CCN(C)CC4)C3)sc2c1 (stereo not given)	3	0.14	.	15	0.31	.
Cc1c(C(=O)NCC(C)C)sc2nc(-c3ccc(F)cc3)cn12	71*	0.0024	0	37	-0.23	-33
COC(=O)c1cccc(NC(=O)CSc2nc3cccnc3n2C)c1	82*	-1.8	-1	36	-0.2	17
CC1(C)CN=C(N2CCN(C3=NCC(C)(C)S3)CC2)S1	1	-6.3*	-1	-1	0.93	4
CCOC(=O)CN1C(=O)C(O)(C2CCc3ccccc3C2=O)c2ccccc21 (stereo not given)	-10	-0.13	0	-11	-0.014	.
Cc1cccc(NC(=O)c2cc3ccccc3c(=O)o2)n1	57*	.	-1	65*	.	1
CC(Oc1ccc(Br)cc1)C(=O)N1CCc2ccccc21 (stereo not given)	5	-0.044	1	11	0.082	20
COc1ccc(NC(=O)c2cnc3ccccn3c2=O)cc1OC	53*	0.21	2	18	-1.7	-3
CCOC(=O)Cc1cc(=O)[nH]c(Nc2nc3ccccc3o2)n1	50*	1	-1	11	0.14	10
COc1ccc2c(c1)CCc1c(C(=O)NCc3ccco3)noc1-2	37	0.098	-1	26	-1	13
CC(Oc1ccccc1Br)C(=O)N1CCc2ccccc21 (stereo not given)	17	0.46	9.9*	35	0.24	87*
SMILES	RORa activator	M1 antagonist	S1P3 agonist	SF1 activator	M1 ag	S1P1 ag pot
COc1cc(NC(=O)c2ccc(C)cc2)c(OC)cc1NC(=O)CN1CCOCC1	15	-0.34	-1	-2	0.036	-19
CCc1nnc(NC(=O)C(C)Sc2ccccc2)s1 (stereo not given)	-12	-1.8	-1	-21	1.2	7
CCOC(=O)C1CCCN(C(=O)c2sc3nc(-c4ccc(F)cc4)cn3c2C)C1 (stereo not given)	-1	-1.7	0	-6	2.3	4
Cc1cc(OCC(=O)Nc2ccc3c(c2)OCCO3)ccc1Cl	-15	-0.26	-1	-7	0.91	4
CCOc1cc(NC2CS(=O)(=O)CC2O)c(OCC)cc1NC(=O)c1ccccc1 (stereo not given)	9	2.6*	-1	-13	-0.4	2
Cc1ccc(-c2csc3nnc(SCC(=O)NCc4ccc5c(c4)OCO5)n23)cc1	4	-0.25	-1	-4	8.7*	.
COc1ccc(CCN=CC2=C(O)CCCC2=O)cc1OC	-4	0.41	-2	-2	-0.083	-17
O=C1OC(Nc2ccc(Br)cn2)c2ccccc21 (stereo not given)	4	-0.63	-4	-3	-0.018	-5
Cc1cc(-n2c(C)cc(C(=O)CN3C(=O)NC4(CCCCC4)C3=O)c2C)no1	-4	1.7*	-1	-7	0.48	18
O=C1CC(c2ccc(F)cc2)Sc2ccccc2N1 (stereo not given)	6	0.022	-1	-20	0	-26
CCNc1nc(N)nc(Oc2ccc(C(=O)OC)cc2)n1	56*	0.0086	0	44	0.069	1
CCOC(=O)C1CCCN(C(=O)c2cn(C)c(=O)c3cc(OC)c(OC)cc23)C1 (stereo not given)	-6	0.79	.	4	-1.3	.
CCn1cc(C(=O)OCC(=O)NCc2ccc3c(c2)OCO3)c(=O)c2ccc(C)nc21	-6	-1.3	0	1	0.56	-21
Nn1c(SCc2nc3ccccn3c2Br)nnc1-c1cccnc1	0	0.45	1	1	-0.37	11
c1coc(-c2nnc3sc(C4CCCCC4)nn23)c1	6	0.28	-1	-6	-0.045	-7
O=C(NCc1ccco1)Nc1ccc(Br)cc1Cl	57*	.	-1	60*	.	9
CC(C)c1[nH]nc2c1C1(CCN(Cc3ccccc3)CC1)C(C#N)=C(N)O2	20	.	-1	-7	.	3
CCCCCCOc1ccc(OCC(O)CN2C(=O)NC(C)(C)C2=O)cc1 (stereo not given)	62*	0.047	-1	36	0.023	6
CCN(CC)S(=O)(=O)c1ccc2c(c1)nc(SCc1nc3ccsc3c(=O)[nH]1)n2CC	-7	-0.82	-1	3	-0.52	-27
O=C(c1ccco1)N1CCN(C(c2ccccn2)c2nnnn2C2CCCC2)CC1 (stereo not given)	4	0.95	0	9	0.44	-10
CN(C(=O)c1cccnc1)c1nnc(-c2ccccn2)s1	39	-0.23	0	70*	-1	-3
COc1cccc(N(CC(=O)N2CCN(C)CC2)S(=O)(=O)c2ccc(C)cc2)c1	15	-1.7	0	-12	-1.2	-4
CCCCn1c(NC(C)CC)nc2c1c(=O)[nH]c(=O)n2C (stereo not given)	-5	0.63	-1	-9	0.79	-28
Cc1nn2cc(-c3ccc(N)cc3)nc2s1	22	-0.44	1	88*	-0.41	7
